Screening data (PubChem BioAssay)
Only some compounds are listed: those with a hit (about 2.1% of all), similar ones and a draw of the others.
UCH37 DUB inh: inhibitors of human UCH37 deubiquitinase, primary screen, biochemical, Ub-AMC cleavage, fluorescence; inhibition, % (no concentration beside the values); purified proteasome/UCH37; Ubiquitin carboxyl-terminal hydrolase isozyme L5 (Homo sapiens), Q9Y5K5; hit rate 0.33% among 330,000; AID 588478, 2011;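 active = mean inhibition over replicate wells above about 20%, limit read from the data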;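 note: 0% = compound-free wells with enzyme and 100% = wells lacking proteasome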
Target sequence (Q9Y5K5 whole entry, looked up): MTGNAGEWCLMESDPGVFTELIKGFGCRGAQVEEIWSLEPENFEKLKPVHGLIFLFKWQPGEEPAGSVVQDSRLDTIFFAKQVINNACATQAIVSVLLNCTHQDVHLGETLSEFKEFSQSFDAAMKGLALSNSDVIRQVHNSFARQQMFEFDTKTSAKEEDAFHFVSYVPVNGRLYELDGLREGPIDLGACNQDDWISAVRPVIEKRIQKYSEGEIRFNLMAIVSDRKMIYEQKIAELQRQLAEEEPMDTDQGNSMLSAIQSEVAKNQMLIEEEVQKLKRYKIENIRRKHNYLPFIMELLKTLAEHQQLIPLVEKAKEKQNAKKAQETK
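assay system = human UCH37 enzyme supplied as purified proteasome complex | amount = proteasome at 0.15 nM in the dispensed enzyme solution | schedule = 30 min compound-proteasome preincubation then 25 min substrate reaction, room temperature | measured by = fluorescence, ex 355 nm, em 460 nm | benchmarks = no-proteasome wells (full inhibition) and compound-free wells (no inhibition)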
Efflux pump mplx: inhibitors of Candida efflux pumps in yeast, primary screen, S. cerevisiae, Nile Red, multiplex | hit rate 0.44% among 330,000 | S. cerevisiae Candida pump triplex | inhibition, % at 10 µM;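 active = plate passing quality check with inhibition over a set limit, or well fluorescence over plate mean plus 4 SD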;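 note: Nile Red retained in pooled yeast measured as flow cytometry median fluorescence; 0% = buffer negative control and 100% = Enniatin B positive control; higher means more Nile Red kept so more efflux inhibition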
RTF Ca sens inh: cardiac RTF calcium sensitivity inhibitors, primary screen, biochemical, IANBD-TnC fluorescence, EC70 calcium | IANBD-labeled cardiac RTF, Ca2+ fluorescence | Troponin I, cardiac muscle (Homo sapiens) + Troponin T, cardiac muscle (Homo sapiens) + … | hit rate 0.12% among 340,000 | inhibition, % at 7.15 µM;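 active = inhibition above the mean inhibition of all tested compounds plus 3 SD, cut at about 17% in these data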;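 note: assay run at fixed EC70 calcium of 1.6 mM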
Mot1-301 SUMO: yeast Mot1-301 growth rescue at high temperature, primary screen, SUMOylation pathway inhibitor project, S. cerevisiae, ATP luminescence, 38.5C. S. cerevisiae Mot1-301 growth rescue; percent above DMSO median, 100 means doubled. growth rescue, % at 18.8 µM. hit rate 1% among 320,000;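 active = every valid replicate shows activation above 250% relative to neutral control wells; inactive = the rest, any valid replicate at or below 250%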;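 note: OY570 slx delta 5 strain wells were the positive control but not used for scaling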
ARNT-TACC3 inh: disruptors of ARNT/TACC3 protein interaction, primary screen, biochemical, AlphaScreen, single concentration. Transforming acidic coiled-coil-containing protein 3 (Homo sapiens), Q9Y6A5. AlphaScreen His-ARNT PAS-B/GST-TACC3 binding, luminescence; TACC3 fragment carries E629A point mutation. inhibition, % at 9.99 µM. hit rate 0.66% among 390,000. AID 623870, 2012;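 active = mean inhibition of replicates at least 50% and at least half of replicates each reaching 50%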;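 note: 0% = complete ARNT plus TACC3 wells and 100% = ARNT alone without TACC3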
cardiac RTF act: cardiac RTF calcium sensitivity activators, primary screen, biochemical, IANBD-TnC fluorescence, EC20 calcium; activation, % at 7.2 µM; IANBD-labeled TnC RTF fluorescence at EC20 calcium; 0% EC20 calcium, 100% full calcium; Troponin I, cardiac muscle (Homo sapiens) + Troponin T, cardiac muscle (Homo sapiens) + …; hit rate 0.24% among 340,000;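 active = activation above the mean over all tested compounds plus 3 SD, cut at about 30% in these data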;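 note: rise in fluorescence read as greater calcium sensitivity of cardiac thin filaments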
Mot1 SUMO dose: growth restoration of Mot1-301 yeast on galactose, dose response, SUMO pathway inhibitor project, whole organism, S. cerevisiae, ATP luminescence, cherry-picked samples | shares compounds with Mot1-301 SUMO | S. cerevisiae Mot1-301 galactose growth, 24 h; -100 = growth of slx-deleted rescue strain | growth activity, percent, % at 42 µM | 2,300 tested, under 10 active | AID 493004, 2010;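 active = Signal drops as the depositor expects, and the fitted half-maximal dose is no more than ten times the top valid tested dose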;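 note: more negative values mean stronger growth rescue toward the control strain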
* = called active by the depositor; i = inactive; / = no result shown; + = active, no number; [ ] = dose if it differs, or a comment.

SMILES	UCH37 DUB inh	Efflux pump mplx	RTF Ca sens inh	Mot1-301 SUMO	ARNT-TACC3 inh	cardiac RTF act	Mot1 SUMO dose
Cc1ccc(S(=O)(=O)NCC(C)n2cncn2)cc1 (centres undefined)	-1	0	-1	533*	-5	-1	1
COc1ccc(C=NNC(=O)Cn2cc(C(F)(F)F)ccc2=O)cc1	1	/	/	/	/	/	/
Cc1ccc(-c2csc3ncn(CC(=O)N4CCOCC4)c(=O)c23)cc1	4	0	-13	362*	/	4	0
O=C(c1cc(-c2ccc(Cl)cc2)n(-c2ccc(Cl)cc2)n1)N1CCOCC1	-2	0	-19	399*	2	2	0
O=C(NNC(=O)c1csc(N2CCOCC2)n1)c1ccc(Cl)nc1	2	0	7	452*	-6	-3	0
CCCCn1c(=O)[nH]c(=O)c2c1nc(COc1ccc(C#N)cc1)n2CCC	-3	0	-5	404*	-7	-1	1
Cc1ccc(C(=O)NNC(=O)CCCN2C(=O)/C(=C/c3ccccc3Cl)SC2=S)cc1	0	0	-9	6	-5	-2	/
O=C1CCCN1CCC(=O)N1CCCC(N2CCN(c3ccccc3F)CC2)C1 (centres undefined)	4	0	-1	481*	0	-2	0
N#Cc1c(-c2ccco2)cc(-c2cccnc2)nc1N	i	0	-9	675*	-5	-10	1
CCOC(=O)c1c(NC(=O)C2COc3ccccc3O2)sc2c1CCN(Cc1ccccc1)C2 (centres undefined)	2	0	8	21	-2	0	/
CSc1nncc(C(C)=NO)n1	3	/	/	/	/	/	/
CN(C(=O)COC(=O)c1cc2ccccc2cc1O)c1c(N)n(Cc2ccccc2)c(=O)[nH]c1=O	-3	0	-6	427*	0	3	0
CC(C)(C)c1ccc(C(=O)COC(=O)CN2C(=O)NC3(CCCC3)C2=O)cc1	-2	0	-4	522*	-5	-2	0
CN(CC(=O)Nc1ccccc1Sc1ccccc1)Cc1nc2ccccc2c(=O)[nH]1	3	0	-1	704*	0	0	0
Cc1cc(C(=O)Nc2ccccc2N2CCOCC2)ccc1[N+](=O)[O-]	5	0	1	0	/	-11	/
CC(=O)N(C(C)=O)C1=C(C#N)C2(CCCCC2)Cc2ccccc21	1	0	-7	871*	-7	-5	-1
Cc1sc2ncnc(Nc3ccccc3)c2c1C	3	0	4	371*	-2	4	0
CN(C)/C=C/C(=O)c1ccncc1	13	0	-6	877*	-5	4	0
O=C(/C(=N\Nc1ccc(Br)cc1)Sc1nnnn1-c1ccccc1)c1ccccc1	/	0	-2	739*	-2	-5	0
CC(C)(C)OC(=O)NCc1ccc(NC(=O)c2nc[nH]c2C(=O)NCCCCNC(=O)c2[nH]cnc2C(=O)Nc2ccc(CNC(=O)OC(C)(C)C)cc2)cc1	/	0	1	-5	13	6	/
NC(=NOC(=O)c1ccc2ccccc2c1)c1cccc([N+](=O)[O-])c1	5	/	/	/	/	/	/
CCOC(=O)c1oc2cc(OC(C)=O)ccc2c(=O)c1-c1ccc(OC)c(OC)c1	10	0	-4	510*	2	3	0
CC(=NOC(=O)c1cccc(C(F)(F)F)c1)c1sc(-c2ccccc2)nc1C	-121	/	/	/	/	/	/
COc1ccc(NC(=S)NC(=O)/C=C/c2ccc(F)cc2)cc1	8	0	-8	28	2	-3	/
O=C(NN=Cc1cccnc1)c1ccc(Cl)c(Cl)c1	5	/	/	/	/	/	/
SMILES	UCH37 DUB inh	Efflux pump mplx	RTF Ca sens inh	Mot1-301 SUMO	ARNT-TACC3 inh	cardiac RTF act	Mot1 SUMO dose
COc1ccc(-c2coc3cc(O)cc(O)c3c2=O)cc1OC	4	0	-11	5	-2	2	/
O=C(Nc1ccc(F)cc1)c1cccnn1	2	0	-7	397*	0	7	-1
COc1ccc(-c2cc(C(=O)Nc3cc(C)ccc3O)no2)cc1	2	0	0	369*	0	-1	1
O=C1CC(C(=O)Nc2ccc(Br)cc2)S/C(=N\N=Cc2ccco2)N1 (centres undefined)	8	/	/	/	/	/	/
CCOC(=O)C(C)(C)Sc1nc2c(cnn2-c2ccc(C)cc2)c(=O)[nH]1	0	0	-1	373*	-5	0	1
Cc1cc(F)ccc1S(=O)(=O)Nc1ccccc1C(=O)Nc1ccc2[nH]c(=O)[nH]c2c1	2	0	5	370*	27	-4	0
CCOc1ccc(CCNC(=O)COC(=O)CSc2ccccc2C)cc1OCC	-3	0	2	10	/	9	/
Cc1csc(NC(=O)c2ccc(Cn3nc(C)c(Br)c3C)o2)n1	1	0	-6	152	1	1	/
c1ccc(-c2cc(N3CCOCC3)nc(-c3ccccc3)n2)cc1	2	0	5	74	-7	2	/
Cc1cccc(-n2c(C)cc(C=NNC(=O)c3ccc(CN4CCOCC4)cc3)c2C)c1	4	/	/	/	/	/	/
COc1cc(C=NNC(=O)COc2ccc(-n3cnnn3)cc2)ccc1OCC(N)=O	4	/	/	/	/	/	/
CCCN1CCN(CCCNC(=O)CCn2nc(-c3ccccc3)ccc2=O)CC1	5	0	-5	565*	-4	2	0
COc1ccc2[nH]c(=O)c3c(c2c1)OC(C)(C)C=C3	-77	0	-25	7	-5	2	/
O=C(OCc1ccccc1)c1cccc(-c2nnn(Cc3ccccc3)n2)c1	4	0	0	391*	-4	7	0
COc1ccccc1NS(=O)(=O)c1cc(Cl)ccc1OC	2	0	-3	442*	3	-8	1
CN1C(=O)c2cccc3c(Cl)ccc(c23)C1=O	-121	0	0	610*	-25	13	1
Cc1cc(C=NNc2ccc([N+](=O)[O-])cn2)c(C)n1-c1ccc(C(=O)O)cc1	11	/	/	/	/	/	/
Cc1ccccc1-n1c(=O)cc(N2CCc3ccccc32)[nH]c1=O	5	0	-2	-15	-3	1	/
CCN(CC)C1CCN(C(=O)c2cc(COc3ccc(-n4cncn4)cc3)on2)C1 (centres undefined)	0	0	1	512*	-4	-7	0
O=C(Cc1ccc(Cl)cc1)NN=Cc1ccncc1	0	/	/	/	/	/	/
